# Insulin prom up: insulin promoter activators in MIN6 cells, imaging, high-content screening, mouse beta cells. MIN6 insulin promoter-GFP reporter; stronger effect = higher value. z-score at 5 µM. 190,000 tested, 0.3% active;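 active means z-score above 3 at 5 µM with at least 500 cells counted in the well; inconclusive means wells under 500 cells, flagged as cytotoxic or low count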
# PKD1 inh: inhibitors of human PKD1 kinase, biochemical, fluorescence polarization; inhibition, % (test concentration not listed); Serine/threonine-protein kinase D1 (Homo sapiens), Q15139; AID 797, 2007; PKD1 kinase fluorescence polarization assay; 200,000 tested, 0.056% active; in the data active means inhibition above about 50%
# Arbovirus inh: antivirals against arbovirus infection, primary screen, cell-based, full library, 10K replicate subset. AID 1251, 2008. arbovirus infection cell-based antiviral screen. inhibition, % at 10 µM. 200,000 tested, 0.37% active; in the data active means inhibition above about 30%
# INS promoter inh: inhibitors of insulin promoter-driven GFP, primary screen, imaging, TRM-6 cells (human fetal islet line), eGFP reporter, cell count; reporter expression induced with tamoxifen; inhibition, % at 2 µM; 130,000 tested, 0.9% active; AID 1273, 2008;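 active means inhibition above the mean plus 3 SD, with well images judged a real hit on visual review, cut at about 60% in these data, passing the limit was not always enough; inconclusive means inhibition over the cutoff but images rejected on review; inactive means inhibition not above the cutoff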
# RBBP9 inh: human RBBP9 inhibitors, primary screen, biochemical, fluorescence polarization, FP-Rh probe, HTS. inhibition, % at 7.94 µM. 220,000 tested, 0.2% active. recombinant RBBP9. Serine hydrolase RBBP9 (Homo sapiens), O75884;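 active means inhibition above the campaign mean of all tested compounds plus 3 SD, cut at about 14% in these data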;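 further: plate controls were DMSO wells with RBBP9 for no effect and wells lacking RBBP9 protein for full effect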
# Target sequence (O75884 whole entry, looked up): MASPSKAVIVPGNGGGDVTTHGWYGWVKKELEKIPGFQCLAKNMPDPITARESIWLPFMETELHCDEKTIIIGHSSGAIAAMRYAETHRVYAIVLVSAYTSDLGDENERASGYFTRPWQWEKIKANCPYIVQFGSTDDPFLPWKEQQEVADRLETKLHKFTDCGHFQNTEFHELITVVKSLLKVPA
#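 System: RBBP9 protein / Buffer or medium: Tris/NaCl buffer pH 8.0 with 0.1% Pluronic / Probe or stimulus: Serine-hydrolase probe FP-Rh, 375 nM pre-mixing / Dosing: 7.94 µM single dose, 0.794% DMSO / Times: enzyme-compound preincubation 30 min, then probe labeling 45 min, 25 °C / Technique: fluorescence polarization (mP), excitation 525 nm, emission 598 nm / Replication: singlicate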
# Autophagy mod: autophagy modulators in MEF cells, primary screen, imaging, high-content, MEF GFP-LC3; MEF GFP-LC3 puncta imaging; test concentration mostly 10 µM; calls only at 10 µM (by protocol); 190,000 tested, 0.98% active;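 active means percentage of spot-positive cells more than 3 SD above its plate mean, without a fluorescence outlier flag or 80% toxicity; inconclusive means no clear call, values can overlap the other calls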;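 further: spot-positive cell cutoff set from DMSO-treated cells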
# * = called active by the depositor; i = inactive; u = inconclusive; x = no result given; + = active, no number. Compounds with a hit are over-represented: about 2.1% of the library has one in this group of screens.
SMILES,Insulin prom up,PKD1 inh,Arbovirus inh,INS promoter inh,RBBP9 inh,Autophagy mod
CCN1/C(=C/c2ccc3cc(C)ccc3[n+]2CC)Sc2cc(C)ccc21,u,-5,-35,i,-18,u
COc1cc2c(cc1OC)-c1cc(OCc3ccccc3Cl)nc(=O)n1CC2,0.22,9,5,66*,0,i
CCOC(=O)c1c(-c2cccc3ccccc23)csc1NC(=O)C1C2CCC(O2)C1C(=O)O (stereo not given),0.38,1,30,53,-2,i
COc1ccc(/C=N/NC(=O)CSc2ccccc2)cc1OC,-0.67,-1,-8,64*,-1,i
Cn1cc(CNC(=O)COc2ccc(Cl)cc2Cl)cn1,1.1,4,-2,-27,-1,i
COC(=O)c1ccc(-n2c(C)cc(C(=O)CCl)c2C)cc1,-1.8,1,-33,43,-11,i
Cc1cccc2cc(C(c3nnnn3Cc3ccccc3)N3CCCc4ccccc43)c(=O)[nH]c12 (stereo not given),x,0,-14,30,0,+
CCOc1ccccc1Nc1nnc(SCC(=O)Nc2cccc(S(=O)(=O)NC3=NCCCCC3)c2)s1,0.12,6,20,14,-1,i
C=CCOc1ccc(Br)cc1/C=C1/SC(=Nc2ccc(C(=O)O)cc2)NC1=O,0.23,-5,32*,-29,-12,i
O=C1CN(C(=O)/C=C/c2cccc(Cl)c2)c2ccccc2N1,-0.83,-1,-1,x,-1,i
COc1ccc(/C=C(/NC(=O)c2ccc([N+](=O)[O-])cc2)C(=O)NC(C)(C)C)cc1,0.65,6,-2,x,-6,i
Oc1ccc(Br)cc1-c1nc2cnccn2c1NC1CCCC1,-2.2,2,62*,15,-9,i
COc1ccccc1/C=C/C(=O)c1c2c(c(C)[nH]c1=O)CCCC2,1.8,7,-28,x,-1,+
Cc1cc(N2CCN(C)CC2)nc2ccc(NC(=S)N3CCCCCC3)cc12,0.3,0,-11,x,-5,i
CCOC(=O)N1CCN(C(=O)CSc2nnc(-c3ccc(C(C)(C)C)cc3)o2)CC1,x,7,1,-43,-1,+
CC(Sc1nnc2ccccn12)C(=O)NCc1ccc2c(c1)OCO2 (stereo not given),-0.48,0,-10,7,-4,i
C=C(C)CSc1nc2ncccc2[nH]1,-0.44,-1,5,71*,-5,i
Cc1ccc(NC(=O)C2CC(=O)n3c(nc4ccccc43)N2)cc1C (stereo not given),0.46,x,x,x,-3,x
Cc1cccc(NC(=O)/C=C/c2ccc([N+](=O)[O-])s2)c1,x,-1,-28,x,-5,i
O=C(Cc1cccs1)Nc1ccccc1C(=O)O,x,-4,5,18,4,i
Cc1[nH]c2ccccc2c1C(=O)CCl,-0.65,2,-38,x,1,+
Cc1cc(C)c2c(N)c(C(=O)Nc3nccs3)sc2n1,0.53,0,-6,33,-7,i
COc1ccc(N2C(=O)CC(NCc3ccc(F)cc3)C2=O)cc1 (stereo not given),x,-5,-1,-7,-8,+
CCCCn1c(=O)[nH]c(=O)c2c1nc(-c1ccccc1F)n2Cc1ccccc1,0.51,1,-13,x,-8,i
COc1cc(N2CCCC2)c(OC)cc1/C=C(/C#N)c1cccc(F)c1,x,-3,-5,-35,-2,+
SMILES,Insulin prom up,PKD1 inh,Arbovirus inh,INS promoter inh,RBBP9 inh,Autophagy mod
COc1ccc(C2C(C(=O)Nc3cccnc3)=C(C)Nc3nc(-c4cccs4)nn32)cc1OC (stereo not given),1.2,-3,-5,x,-5,x
CCOC(=O)C1C(=O)C=C(c2ccc(C)cc2)CC1c1ccccc1 (stereo not given),-0.36,-4,6,x,-5,i
Cc1cc(C)c(NC(=O)Nc2ccccc2)c(Cl)c1,-0.14,1,-1,0,-1,i
Cc1cccc(N2CC(C(=O)OCc3ccc([N+](=O)[O-])cc3)CC2=O)c1 (stereo not given),0.62,2,17,x,1,i
O=[N+]([O-])c1ccc(-c2ccc(/C=N/Nc3nc(N4CCCCC4)nc(N4CCCCC4)n3)o2)cc1,x,0,-28,i,-13,+
O=C(NCc1ccccc1Cl)C(=O)NCC(c1ccco1)N1CCOCC1 (stereo not given),-0.11,-1,-2,78*,-3,i
COCC(C)n1c(SCc2nc3ccccc3c(=O)[nH]2)nc2ccccc2c1=O (stereo not given),-1.1,3,45*,-8,-7,i
CCOc1ccc(C(=O)NC2=NCCS2)cc1,-0.54,6,3,83*,-5,i
COc1ccccc1N/C=C/c1onc(C)c1[N+](=O)[O-],x,-9,-4,-256,-3,+
N=C1C(c2ccccc2)=C(O)CN1c1ccccc1,0.5,2,6,x,7,i
O=C(c1ccccc1Cl)N1CCc2ccccc2C1,0.1,-6,0,-71,-13,i
Oc1cc(NCc2cccnc2)ccc1-c1nc2ccccc2o1,2.5,-4,2,38,5,+
Cc1cc(/C=C2\NC(=S)N(C)C2=O)ccc1N1CCCC1,x,0,-2,x,-8,+
Cc1nc2ccccn2c1C(=O)/C=C/c1ccc(F)cc1,2.4,5,1,x,-3,i
O=C1C2CC=CCC2C(=O)N1c1n[nH]c(-c2ccccc2)n1 (stereo not given),0.43,-3,10,34,1,i
Cc1cc(C)n2nc(C(=O)OCC(=O)N(CC(C)C)CC(C)C)nc2n1,-0.1,-2,-7,42,-9,i
CCCCCC(=O)NC(=S)Nc1ccc(Br)cc1C,0.09,-9,2,17,-2,i
CC(=O)Oc1ccc2c(c1)Oc1cc(OC(C)=O)ccc1C21OC(=O)c2ccccc21,x,-37,-8,x,16*,i
COc1ccc(N(CC(=O)Nc2ccc(C(N)=O)cc2)S(=O)(=O)c2ccc(C)c([N+](=O)[O-])c2)cc1,-0.2,-4,-2,x,1,i
COc1ccc(CCNc2ccc(C(CC(N)=O)NC(=O)c3ccccc3)cc2[N+](=O)[O-])cc1 (stereo not given),0.27,x,x,x,x,x
COc1ccc(CN2C(=O)C3C4C=CC(C4)C3C2=O)cc1 (stereo not given),0.62,-4,-4,-30,-4,i

# Screens: PubChem, several laboratories
